Mortality and LC50 data for 13 compounds are collected here from ChEMBL document CHEMBL3046946, “Design, synthesis, and insecticidal activities of new N-benzoyl-N'-phenyl-N'-sulfenylureas” (2009).

The structures appear in SMILES notation. Values after ≈ are worked out from the molar mass of the structure shown.

What all share (format): functional
Experiment [1] deals with Mythimna separata. Nature of the experiment: Insecticidal activity against fourth-instar larval stage of Mythimna separata (Oriental armyworm) in compound-pretreated corn leaves assessed as mortality at 1 mg/l at 25 +/-1degC after 4 days.
Experiment [2] deals with Mythimna separata. Nature of the experiment: Insecticidal activity against fourth-instar larval stage of Mythimna separata (Oriental armyworm) in compound-pretreated corn leaves assessed as mortality at 0.25 mg/l at 25 +/-1degC after 4 days.
The test system of experiment [3] is Mythimna separata. Description: Insecticidal activity against fourth-instar larval stage of Mythimna separata (Oriental armyworm) in compound-pretreated corn leaves assessed as mortality at 0.5 mg/l at 25 +/-1degC after 4 days.
For the next experiment, the system named is Spodoptera exigua. Description: Insecticidal activity against third-instar larval stage of Spodoptera exigua in cabbage leaves assessed as mortality at 25 +/-1degC treated for 5 secs before larval infestation measured after 4 days by leaf dip method. As to conditions: foliar, 96 h. The essentials: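 Leaf-dip assay. Fresh cabbage leaf disks (1.8 cm diameter) were dipped in test solution for 5 s before larvae were added. LC50 was calculated by Finney probit analysis of the mortality regression lines.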

A further experiment concerns Plutella xylostella. Description: Insecticidal activity against larvae of Plutella xylostella (diamondback moth) in cabbage leaves assessed as mortality at 25 +/-1degC treated for 5 secs before larval infestation measured after 4 days by leafdip method. As to conditions: 96 h. The essentials: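 Leaf-dip assay. Cabbage leaf disks (1.8 cm diameter) were dipped in test solution for 5 s, air-dried, and placed in tubes lined with filter paper. Ten second-instar larvae were added per tube. Percent mortality was read 4 days after treatment, in triplicate. LC50 was derived by Finney probit analysis of the mortality regression lines.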

Experiment [4] concerns Mythimna separata. Description: Insecticidal activity against fourth-instar larval stage of Mythimna separata (Oriental armyworm) in compound-pretreated corn leaves assessed as mortality at 2.5 mg/l at 25 +/-1degC after 4 days.

Usually mortality stands for the share of the test organisms that died. Regarding `O=C(NC(=O)N(SNc1ccc(C(F)(F)F)cc1)c1ccc(C(F)(F)F)cc1)c1c(F)cccc1F`, the mortality at 1 µg/mL in the experiment on Mythimna separata [1] was 100%. For the same compound, the mortality at 0.25 µg/mL in the experiment with Mythimna separata [2] worked out at 45%. In addition, in the experiment on Mythimna separata [3], the mortality at 0.5 µg/mL was 80%.

For orientation: LC50 means the concentration lethal to half of the exposed cells or organisms. On to `O=C(NC(=O)N(SN(C(=O)NC(=O)c1c(F)cccc1F)c1ccc(OC(F)(F)F)cc1)c1ccc(OC(F)(F)F)cc1)c1ccccc1Cl`, for which, in the experiment on Mythimna separata [1], the mortality at 1 µg/mL turned out to be 100%. For the same compound, the mortality at 0.25 µg/mL in the experiment on Mythimna separata [2] stood at 50%. The LC50 with Spodoptera exigua was determined as 31.4 µg/mL (≈ 42 µM); in the experiment on Plutella xylostella, 40.1 µg/mL (≈ 53.6 µM). Besides, the mortality at 0.5 µg/mL with Mythimna separata [3] worked out at 95%.

On to `O=C(NC(=O)N(SN(C(=O)NC(=O)c1c(F)cccc1F)c1ccc(Cl)cc1)c1ccc(Cl)cc1)c1c(F)cccc1F`, for which, in the experiment with Mythimna separata [1], the mortality at 1 µg/mL came out at 100%. In addition, the mortality at 0.25 µg/mL in the experiment with Mythimna separata [2] was 25%. Also, in the experiment with Mythimna separata [3], the mortality at 0.5 µg/mL was 85%.

As to `O=C(NC(=O)N(SN(C(=O)NC(=O)c1c(F)cccc1F)c1ccc(OC(F)(F)F)cc1)c1ccc(OC(F)(F)F)cc1)c1c(F)cccc1F`, the mortality at 1 µg/mL in the experiment on Mythimna separata [1] was determined as 100%. Also, the mortality at 0.25 µg/mL in the experiment with Mythimna separata [2] came to 20%. Also, the mortality at 0.5 µg/mL in the experiment with Mythimna separata [3] was 55%.

As to `O=C(NC(=O)N(SSN(C(=O)NC(=O)c1ccccc1Cl)c1ccc(OC(F)(F)F)cc1)c1ccc(OC(F)(F)F)cc1)c1ccccc1Cl`, in the experiment on Mythimna separata [1], the mortality at 1 µg/mL is 85%. In addition, the mortality at 0.25 µg/mL with Mythimna separata [2] is 10%. Moreover, the mortality at 2.5 µg/mL with Mythimna separata [4] was determined as 100%. The mortality at 0.5 µg/mL in the experiment on Mythimna separata [3] is 60%.

Turning to `O=C(NC(=O)N(SSN(C(=O)NC(=O)c1c(F)cccc1F)c1ccc(OC(F)(F)F)cc1)c1ccc(OC(F)(F)F)cc1)c1ccccc1Cl`, the mortality at 1 µg/mL with Mythimna separata [1] was determined as 100%. Moreover, the mortality at 0.25 µg/mL in the experiment with Mythimna separata [2] stood at 0%. The mortality at 0.5 µg/mL in the experiment with Mythimna separata [3] was found to be 40%.

For `O=C(NC(=O)N(SSN(C(=O)NC(=O)c1c(F)cccc1F)c1ccc(OC(F)(F)F)cc1)c1ccc(OC(F)(F)F)cc1)c1c(F)cccc1F`, in the experiment on Mythimna separata [1], the mortality at 1 µg/mL came to 100%. Further, the mortality at 0.25 µg/mL with Mythimna separata [2] came to 20%. The mortality at 0.5 µg/mL in the experiment with Mythimna separata [3] stood at 50%.

`O=C(NC(=O)N(SNc1ccc(OC(F)(F)F)cc1)c1ccc(OC(F)(F)F)cc1)c1c(F)cccc1F`: in the experiment on Mythimna separata [1], the mortality at 1 µg/mL worked out at 100%. Further, the mortality at 0.25 µg/mL with Mythimna separata [2] turned out to be 40%. In addition, the mortality at 0.5 µg/mL in the experiment with Mythimna separata [3] was 90%.

Regarding `O=C(NC(=O)N(SNc1ccc(Cl)cc1)c1ccc(Cl)cc1)c1c(F)cccc1F`, the mortality at 1 µg/mL with Mythimna separata [1] came out at 100%. Besides, the mortality at 0.25 µg/mL with Mythimna separata [2] came out at 0%. For the same compound, the mortality at 0.5 µg/mL with Mythimna separata [3] came to 70%.

For `O=C(NC(=O)N(SSNc1ccc(C(F)(F)F)cc1)c1ccc(C(F)(F)F)cc1)c1ccccc1Cl`, in the experiment on Mythimna separata [1], the mortality at 1 µg/mL was 70%. In addition, in the experiment on Mythimna separata [2], the mortality at 0.25 µg/mL came out at 0%. Moreover, the mortality at 2.5 µg/mL in the experiment on Mythimna separata [4] is 100%. Further, the mortality at 0.5 µg/mL in the experiment on Mythimna separata [3] worked out at 60%.

For the compound `O=C(NC(=O)N(SSNc1ccc(OC(F)(F)F)cc1)c1ccc(OC(F)(F)F)cc1)c1ccccc1Cl`, the mortality at 1 µg/mL with Mythimna separata [1] was 100%. In addition, the mortality at 0.25 µg/mL in the experiment with Mythimna separata [2] was determined as 30%. In the experiment on Mythimna separata [3], the mortality at 0.5 µg/mL amounted to 60%.

Consider `O=C(NC(=O)N(SSNc1ccc(OC(F)(F)F)cc1)c1ccc(OC(F)(F)F)cc1)c1c(F)cccc1F`, for which the mortality at 1 µg/mL in the experiment with Mythimna separata [1] was 100%. In addition, the mortality at 0.25 µg/mL with Mythimna separata [2] turned out to be 30%. In addition, the mortality at 0.5 µg/mL in the experiment with Mythimna separata [3] came to 90%.

On to `O=C(NC(=O)N(SSNc1ccc(C(F)(F)F)cc1)c1ccc(C(F)(F)F)cc1)c1c(F)cccc1F`, for which the mortality at 1 µg/mL in the experiment on Mythimna separata [1] was 100%. Further, the mortality at 0.25 µg/mL in the experiment on Mythimna separata [2] came to 10%. Moreover, the mortality at 0.5 µg/mL in the experiment on Mythimna separata [3] was found to be 70%.
